According to ChEMBL document CHEMBL1154612, “Discovery and validation of a series of aryl sulfonamides as selective inhibitors of tissue-nonspecific alkaline phosphatase (TNAP)” (J Med Chem, 2009):
pIC50: −log10 of the molar value. ≈ marks a conversion by molar mass, not a printed value.

Tests used:
[1] = biological target: T1, Alkaline phosphatase, tissue-nonspecific isozyme (Homo sapiens, UniProt P05186); assay: Inhibition of TNAP transfected in african green monkey COS1 cells by luminescent assay
T1 sequence (P05186 whole entry): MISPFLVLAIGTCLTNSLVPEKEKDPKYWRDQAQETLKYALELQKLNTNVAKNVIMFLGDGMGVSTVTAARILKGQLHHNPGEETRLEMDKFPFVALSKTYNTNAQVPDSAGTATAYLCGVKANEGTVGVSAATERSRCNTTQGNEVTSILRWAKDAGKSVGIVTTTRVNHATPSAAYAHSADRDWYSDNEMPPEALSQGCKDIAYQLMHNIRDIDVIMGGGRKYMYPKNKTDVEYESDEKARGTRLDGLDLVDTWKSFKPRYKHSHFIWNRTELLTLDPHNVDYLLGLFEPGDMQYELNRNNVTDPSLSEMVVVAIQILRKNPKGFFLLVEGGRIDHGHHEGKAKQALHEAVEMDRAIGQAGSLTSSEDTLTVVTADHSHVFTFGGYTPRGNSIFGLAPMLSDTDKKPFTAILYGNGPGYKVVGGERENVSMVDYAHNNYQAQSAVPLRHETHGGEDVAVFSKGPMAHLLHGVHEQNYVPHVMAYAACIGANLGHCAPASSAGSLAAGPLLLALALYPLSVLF

[2] = Permeability by PAMPA assay; assay type: ADME
[3] = Metabolic stability in rat plasma after 30 mins; assay type: ADME, cell-free; settings: read-out: Stability
Procedure, shortened: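 Compounds incubated in fresh rat plasma at 37 °C for 30 min. Reported as percent remaining.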

[4] = Solubility at pH 7.4 by direct UV method; assay type: physicochemical; settings: buffer
Procedure, shortened: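 Direct UV kinetic solubility in aqueous buffer at pH 7.4, in duplicate. Samples held at room temperature for at least 18 h, then filtered to remove precipitate. UV absorbance (250-498 nm) compared with spectra of precipitation-free reference solutions.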

[5] = Metabolic stability in rat liver microsomes after 30 mins; assay type: ADME, Microsome; settings: read-out: Stability
Procedure, shortened: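 Compounds incubated in triplicate with pooled rat liver microsomes plus NADPH at 37 °C for 30 min. Reported as percent remaining.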

[6] = Cmax in rat at 4.13 mg/kg, sc; assay type: ADME, organism-based; parameters: dose 4.13 mg/kg, route subcutaneous; settings: in vivo
Procedure, shortened: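 Rats dosed subcutaneously with 400 microliters of a […] solution (4.13 mg/kg) in 50% DMSO in normal saline. Blood drawn and frozen immediately, plasma kept at -20 °C. Compound quantified by LC-MS/MS (electrospray, C18 reverse-phase, water-acetonitrile gradient) against a 7-point calibration curve built from peak areas of serial dilutions.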

[7] = biological target: Intestinal-type alkaline phosphatase (Homo sapiens, UniProt P09923); assay: Inhibition of IAP by luminescent assay
Intestinal-type alkaline phosphatase, sequence (P09923 whole entry): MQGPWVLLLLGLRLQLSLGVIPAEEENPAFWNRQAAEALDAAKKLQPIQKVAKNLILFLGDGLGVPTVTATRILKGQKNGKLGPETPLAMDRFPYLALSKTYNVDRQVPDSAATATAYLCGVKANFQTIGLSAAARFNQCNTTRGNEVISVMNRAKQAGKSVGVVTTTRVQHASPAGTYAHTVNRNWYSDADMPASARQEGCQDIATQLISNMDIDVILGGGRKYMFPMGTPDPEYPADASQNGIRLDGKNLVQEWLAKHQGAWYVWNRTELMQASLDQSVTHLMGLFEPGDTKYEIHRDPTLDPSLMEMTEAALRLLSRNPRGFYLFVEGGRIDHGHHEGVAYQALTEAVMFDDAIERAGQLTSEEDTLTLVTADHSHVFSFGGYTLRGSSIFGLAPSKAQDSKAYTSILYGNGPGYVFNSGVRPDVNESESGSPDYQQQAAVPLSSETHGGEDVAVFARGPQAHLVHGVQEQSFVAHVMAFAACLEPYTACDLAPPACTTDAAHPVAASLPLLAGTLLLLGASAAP

[8] = biological target: T2, Ectonucleotide pyrophosphatase/phosphodiesterase family member 1 (Homo sapiens) (UniProt P22413); assay: Inhibition of NPP1; settings: concentration not given here
T2 sequence (whole entry): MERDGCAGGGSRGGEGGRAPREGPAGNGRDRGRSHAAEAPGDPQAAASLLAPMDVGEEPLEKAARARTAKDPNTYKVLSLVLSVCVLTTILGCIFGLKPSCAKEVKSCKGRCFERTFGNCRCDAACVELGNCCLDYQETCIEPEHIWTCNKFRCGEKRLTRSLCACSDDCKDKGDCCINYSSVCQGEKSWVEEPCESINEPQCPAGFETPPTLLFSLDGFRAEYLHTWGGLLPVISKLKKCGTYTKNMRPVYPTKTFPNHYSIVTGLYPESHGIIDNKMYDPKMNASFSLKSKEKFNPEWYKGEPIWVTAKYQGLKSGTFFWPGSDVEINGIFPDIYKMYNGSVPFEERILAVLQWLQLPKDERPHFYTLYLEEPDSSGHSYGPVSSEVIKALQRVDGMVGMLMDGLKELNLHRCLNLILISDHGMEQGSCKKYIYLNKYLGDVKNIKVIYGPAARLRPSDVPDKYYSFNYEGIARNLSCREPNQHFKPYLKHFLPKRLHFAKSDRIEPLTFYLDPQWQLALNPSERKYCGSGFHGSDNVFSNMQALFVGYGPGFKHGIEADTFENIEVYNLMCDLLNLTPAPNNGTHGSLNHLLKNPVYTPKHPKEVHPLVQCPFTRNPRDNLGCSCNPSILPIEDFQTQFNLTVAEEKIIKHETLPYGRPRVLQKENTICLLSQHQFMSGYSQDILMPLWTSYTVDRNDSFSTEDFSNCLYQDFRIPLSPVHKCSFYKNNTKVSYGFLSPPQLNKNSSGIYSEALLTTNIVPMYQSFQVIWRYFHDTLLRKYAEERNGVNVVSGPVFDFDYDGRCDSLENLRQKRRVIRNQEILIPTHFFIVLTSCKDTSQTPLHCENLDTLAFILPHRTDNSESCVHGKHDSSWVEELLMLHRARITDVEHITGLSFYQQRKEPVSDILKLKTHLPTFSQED
Procedure, shortened: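 NPP1 activity with 5 mM pNP-TMP in 50 mM Tris pH 7.4 or 100 mM Tris pH 8.9 with 2 mM MgCl2 at 37 °C. Reaction started with enzyme and stopped with 1 M NaOH at set times. p-Nitrophenolate read at 410 nm, in triplicate, with no-enzyme controls. Inhibitor tested at 10 μM final.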

[9] = biological target: T3, Phosphoethanolamine/phosphocholine phosphatase (Homo sapiens) (UniProt Q8TCT1); assay: Inhibition of PHOSPHO1 assessed as inorganic phosphate release; settings: concentration not given here
T3 sequence (whole entry): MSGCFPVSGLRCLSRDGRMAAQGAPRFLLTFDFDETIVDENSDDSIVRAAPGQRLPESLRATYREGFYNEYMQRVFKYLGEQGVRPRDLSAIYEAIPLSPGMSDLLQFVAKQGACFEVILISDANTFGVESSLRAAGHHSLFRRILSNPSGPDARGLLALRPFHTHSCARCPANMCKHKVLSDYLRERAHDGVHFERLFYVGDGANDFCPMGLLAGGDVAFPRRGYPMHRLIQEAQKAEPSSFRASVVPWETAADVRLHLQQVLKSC

SMILES: CCOc1ccc(C)cc1S(=O)(=O)Nc1cccnc1
- pIC50 [1]: 5.95

SMILES: COc1ccc(C)cc1S(=O)(=O)Nc1cnc2ccccc2c1
- permeability [2]: 7%
- pIC50 [1]: 6.19
- remaining at 0.5 h [3]: 91%
- solubility kinetic [4]: 71.6 µg/mL (≈ 218 µM)
- remaining at 0.5 h [5]: 48%

SMILES: COc1ccc(F)cc1S(=O)(=O)Nc1cccnc1
- pIC50 [1]: 5.89

SMILES: COc1ccc(C)cc1S(=O)(=O)Nc1cccnc1
- permeability [2]: 83%
- pIC50 [1]: 5.73
- remaining at 0.5 h [3]: 98%
- solubility kinetic [4]: 28.5 µg/mL (≈ 102 µM)
- remaining at 0.5 h [5]: 39%

SMILES: CCOc1cc(C)c(Cl)cc1S(=O)(=O)Nc1cccnc1
- pIC50 [1]: 6.16

SMILES: CCOc1ccc(Cl)cc1S(=O)(=O)Nc1cccnc1
- pIC50 [1]: 6.27

SMILES: COc1cc(C)c(C)cc1S(=O)(=O)Nc1cccnc1
- pIC50 [1]: 5.77

SMILES: COc1ccc(Br)cc1S(=O)(=O)Nc1cnc2ccccc2c1
- permeability [2]: 54%
- remaining at 0.5 h [3]: 66%
- solubility kinetic [4]: 37.9 µg/mL (≈ 96.4 µM)
- remaining at 0.5 h [5]: 49%

SMILES: COc1ccc(OC)c(S(=O)(=O)Nc2ccc3ccccc3c2)c1
- pIC50 [1]: < 5.00

SMILES: COc1ccc(OC)c(S(=O)(=O)Nc2ccc3ncccc3c2)c1
- pIC50 [1]: < 5.00

SMILES: COc1ccc(OC)c(S(=O)(=O)Nc2cccnc2)c1
- pIC50 [1]: 5.97

SMILES: COc1ccc(OC)c(NS(=O)(=O)c2cnc3ccccc3c2)c1
- pIC50 [1]: < 5.00

SMILES: COc1cc(S(=O)(=O)Nc2cccnc2)c(OC)cc1C
- pIC50 [1]: 5.83

SMILES: COc1cc(S(=O)(=O)Nc2cccnc2)c(OC)cc1Br
- pIC50 [1]: 5.81

SMILES: COc1ccc(OC)c(S(=O)(=O)Nc2cnc3ccccc3c2)c1
- Cmax [6]: 1500 ng/mL
- permeability [2]: 58%
- pIC50 [7]: < 4.00
- inhibition [8]: < 9.5%
- remaining at 0.5 h [3]: 97%
- solubility kinetic [4]: 138 µg/mL (≈ 401 µM)
- remaining at 0.5 h [5]: 78%
- inhibition [9]: < 7.4%

SMILES: COc1cc([N+](=O)[O-])ccc1S(=O)(=O)Nc1cnc2ccccc2c1
- permeability [2]: 11%
- pIC50 [1]: 6.13
- remaining at 0.5 h [3]: 96%
- solubility kinetic [4]: 178 µg/mL (≈ 495 µM)
- remaining at 0.5 h [5]: 56%

SMILES: COc1cc(C)c(Cl)cc1S(=O)(=O)Nc1cccnc1
- pIC50 [1]: 6.29

SMILES: COc1cc(S(=O)(=O)Nc2cccnc2)c(OC)cc1Cl
- pIC50 [1]: 5.95

SMILES: COc1ccc(OC)c(CNc2cnc3ccccc3c2)c1
- pIC50 [1]: < 5.00

SMILES: COc1cc([N+](=O)[O-])ccc1S(=O)(=O)Nc1cccnc1
- permeability [2]: 51%
- pIC50 [1]: 5.50
- remaining at 0.5 h [3]: 99%
- solubility kinetic [4]: 1.1 µg/mL (≈ 3.56 µM)
- remaining at 0.5 h [5]: 68%

SMILES: COc1cccc(S(=O)(=O)Nc2cnc3ccccc3c2)c1
- pIC50 [1]: < 5.00
